In ChEMBL document CHEMBL3853359, “NO Photoreleaser-Deoxyadenosine and -Bile Acid Derivative Bioconjugates as Novel Potential Photochemotherapeutics” (ACS Med Chem Lett, 2016):
pIC50: −log10 of the molar value. Calls of active or inactive are those of the source. The rule behind the calls is not given here.

Columns and labels:
[1] = Cytotoxicity against human fibroblasts assessed as cell growth inhibition incubated for 72 hrs under dark condition by MTT assay; type: toxicity, cell-based, Fibroblast
Summary of the method: (§1)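 MTT read-out after 72 h continuous exposure in the dark. Test concentrations were 10, 25 and 50 μM for K562 leukaemia and HCT116 colon carcinoma cells, and up to 100 μM for normal human skin fibroblasts. IC50 was taken from dose–response curves, as the mean ± SD of three independent experiments.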

[2] = Stability of the compound in phosphate buffer at 50 uM and pH 7.4 under dark condition; type: physicochemical; conditions: pH 7.4, 50 µM
Summary of the method: (§2)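 NO was monitored directly in real time with an amperometric NO electrode (nanomolar sensitivity). Samples were 50 μM solutions in 10 mM phosphate buffer, pH 7.4, with 0.5% DMSO, kept in the dark and then illuminated with visible light (λ = 420 nm, 1.5 mW cm–2).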

[3] = Cytotoxicity against human HCT116 assessed as cell growth inhibition incubated for 72 hrs under dark condition by MTT assay; type: toxicity, cell-based, HCT-116; conditions: for IC50 at 72 h: HCT116 cells; for growth inhibition (GI): hct-116, 72 h; summary of the method: as §1
[4] = Cytotoxicity against human K562 assessed as cell growth inhibition incubated for 72 hrs under dark condition by MTT assay; type: toxicity, cell-based; conditions: for IC50 at 72 h: K562 cells; for growth inhibition (GI): k562, 72 h; summary of the method: as §1
[5] = Induction of NO release in phosphate buffer at 50 uM and pH 7.4 upon 1.5 mW/cm2 visible-light irradiation; type: physicochemical; conditions: pH 7.4, 50 µM; summary of the method: as §2
[6] = system: HCT-116; experiment: (§3) Photocytotoxicity against human HCT116 cells assessed as cell growth inhibition incubated for 72 hrs after exposure to 7 mW/cm2 of light-irradiation for 40 mins by MTT assay; type: functional, cell-based
Summary of the method: (§4)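 HCT116 cells with compound were irradiated with visible light (λ = 420 nm, 7 mW cm–2) for 40 min, then incubated to 72 h. Growth inhibition was read by MTT. IC50 was taken from dose–response curves, as the mean ± SD of three independent experiments.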

[7] = as §3; type: functional, cell-based; conditions: HCT-116, light or radiation study; summary of the method: as §4
[8] = Photoreactivity of the compound in phosphate buffer assessed as photobleaching of visible band at 50 uM and pH 7.4 upon 7 mW/cm2 of light-irradiation measured up to 70 mins; type: physicochemical; conditions: pH 7.4, 70 min
Summary of the method: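 50 μM solutions in 10 mM phosphate buffer, pH 7.4, with 0.5% DMSO were irradiated at λ = 420 nm, 7 mW cm–2, from 0 to 70 min. Absorption spectral changes were recorded, and kinetic profiles were followed at λmax and fitted linearly.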

[9] = Ratio of cytotoxicity against human HCT116 cells assessed as cell growth inhibition at 50 uM incubated for 72 hrs under dark condition by MTT assay to photocytotoxicity against human HCT116 cells assessed as cell growth inhibition at 50 uM incubated for 72 hrs after exposure to 7 mW/cm2 of light-irradiation for 40 mins by MTT assay

Row | Stability [2] | Activity [5] | Activity [8] | SMILES | IC50 at 72 h [1] | IC50 at 72 h [3] | growth inhibition (GI) [3] | IC50 at 72 h [4] | growth inhibition (GI) [4] | Activity [6] | pIC50 [7] | Ratio [9]
1 | Stable | Active | – | C[C@H](CCC(=O)O)[C@H]1CC[C@H]2[C@@H]3[C@@H](O)C[C@@H]4C[C@H](n5cc(CCCNc6ccc([N+](=O)[O-])c(C(F)(F)F)c6)nn5)CC[C@]4(C)[C@H]3CC[C@]12C | > 100 µM | 14 µM | Dose-dependent effect | 31.6 µM | Dose-dependent effect | – | – | –
2 | Stable | Active | Active | Nc1ncnc2c1nc(SCCCCCNc1ccc([N+](=O)[O-])c(C(F)(F)F)c1)n2[C@H]1C[C@H](O)[C@@H](CO)O1 | > 100 µM | 66.2 µM | Dose-dependent effect | 68.1 µM | Dose-dependent effect | Active | 4.51 | 2
3 | – | – | – | C[C@H](CCC(=O)O)[C@H]1CC[C@H]2[C@@H]3[C@H](O)C[C@@H]4C[C@H](n5cc(CCCNc6ccc([N+](=O)[O-])c(C(F)(F)F)c6)nn5)CC[C@]4(C)[C@H]3CC[C@]12C | 32 µM | 21 µM | – | 24 µM | – | – | – | –
